Experimental data collected from several papers.
Protocols differ between the studies behind these lines.
Effect on: metabolic stability

| Compound | test system | setting | quantity | value |
| --- | --- | --- | --- | --- |
| CN(C)CCc1c[nH]c2ccccc12 | human, hepatocytes | 0.6 µM | hepatocyte CLint | 19.4 µL/min/10⁶ cells |
| Cc1ncc2n1-c1ccc(Cl)cc1C(c1ccccc1F)=NC2 | human, liver microsomes | 1 µM | microsomal CLint | > 250 µL/min/mg |
| Cc1nc([C@@](C)(CC2CC2)NC(=O)c2cc(OCC(F)(F)F)c(C3CC3)cn2)no1 | human, hepatocytes |  | hepatocyte CLint | 17 µL/min/10⁶ cells |
| CCCCCn1nc(C(=O)Nc2cccc3ccccc23)c2ccccc21 | male human, liver microsomes | 1 µM, pH 7.4 | microsomal CLint | 410 µL/min/mg |
| C#Cc1ccc2c(c1)C(c1ccccn1)=NCc1c(-c3cnco3)ncn1-2 | human, liver microsomes |  | microsomal CLint | 0.046 µL/min/mg |
| COC(=O)N[C@H](C(=O)NN(CC[C@@]1(Cc2ccccc2)C(=O)N([C@H]2c3ccccc3C[C@H]2O)C[C@@H]1O)Cc1ccc(Br)cc1)C(C)(C)C | human, liver microsomes | 1 µM, pH 7.35 | microsomal CLint | > 300 µL/min/mg |
| Cc1nonc1Cn1nnc2c(N3CC[C@H](O)C3)nc(C(C)(C)C)nc21 | human, hepatocytes |  | hepatocyte CLint | 8.1 µL/min/10⁶ cells |
| CCCCCn1cc(C(=O)Nc2cccc3ccccc23)c2ccccc21 | male human, liver microsomes | 1 µM, pH 7.4 | microsomal CLint | 300 µL/min/mg |
| CN1CCN(Cc2ccc(NC(=O)c3cncc(C#Cc4cnc(N)c5ncccc45)c3)cc2C(F)(F)F)CC1 | human, liver microsomes |  | microsomal CLint | 3.6 µL/min/mg |
| Cc1ccc(F)c2cc(C(=O)N[C@@H]3CCC[C@H](N4CC[C@H](N(C)S(C)(=O)=O)C4)C3)[nH]c12 | human, hepatocytes | 0.5 µM, 2 h | scaled CLint | 51 mL/min/kg |
| Cc1cc(C)nc(Nc2ncc(C(=O)NCCc3c(C)[nH]c4ccccc34)cn2)c1 | human, liver microsomes | 1 µM | microsomal CLint | 25 µL/min/mg |
| Cc1nc2c(=O)n(C)c(=O)nc-2n(C)n1 | human, liver microsomes |  | microsomal CLint | < 7.4 µL/min/mg |
| NCCc1c[nH]c2ccc(O)cc12 | human, hepatocytes | 5 µM | hepatocyte CLint | 38.6 µL/min/10⁶ cells |
| C[C@H]1CN(Cc2ccc(C(F)(F)F)cc2N2CCOCC2)CCN1C(=O)n1ccc(S(=O)(=O)N(C)C)n1 | human, liver microsomes |  | microsomal CLint | 480 µL/min/mg |
| C[C@H](C(=O)N[C@H]1COc2ccccc2[C@@H]1S(C)(=O)=O)c1ccc(F)cc1 | human, liver microsomes | 1 µM, 1 h | microsomal CLint | 3 µL/min/mg |
